In ChEMBL document CHEMBL1124395, “Studies on bioactive compounds. 13. Synthesis and lack of growth-inhibitory properties of cyclohexane-1,2,4-triol 1,2-diesters, which resemble ring C of the phorbol ester molecule” (J Med Chem, 1989) one finds IC50 and LC50 data, which are given here for six molecules.

As usually defined, the IC50 is the concentration that gives 50% inhibition. A higher IC50 goes with weaker potency. One may read the LC50 as the concentration lethal to half of the exposed cells or organisms. Higher therefore signals a less lethal substance.

The species named for one assay is Homo sapiens. Nature of the assay: Concentration which cause half-maximal growth inhibition of human A549 lung carcinoma cell line. The format is functional. In a few lines:
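A549 human lung carcinoma cells ((2-5) × 10^4/well) grown in Ham's F12 with 10% fetal calf serum under 95% air/5% CO2 with compound for 4-5 days, until controls were confluent. Medium and compound were renewed every 2 days; diacylglycerols were added three times daily at 6-h intervals for 3 days. Final DMSO was ≤0.5%. Cells were trypsinised and counted by hemocytometer or Coulter counter. The 50% growth-inhibitory concentration was taken by linear regression (≥5 concentrations, four experiments).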

Assay [1] is described as follows: Concentration which cause half-maximal Lactate dehydrogenase in […]. Put shortly:
(§1)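 A549 cells (1 × 10^5/well) exposed 24 h to compound in medium with only 1% fetal calf serum; diacylglycerols added 3 times at 6-hourly intervals. Supernatant briefly centrifuged and kept on ice, then LDH activity read spectrophotometrically. Maximal releasable LDH came from control cells lysed with 1% Triton X-100. Half-maximal release was obtained by linear regression of the linear part of curves (≥5 concentrations, four experiments).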

Assay [2] is described as follows: Concentration which cause half-maximal Lactate dehydrogenase release in […]. In a few lines:
as §1

In turn, `CCCCCCCC(=O)O[C@H]1CC[C@H](O)C[C@@H]1OC(=O)CCCCCCC` yielded an IC50 in the assay filed under Homo sapiens of 58 µM. Further, the 50% lethal concentration (LC50) in assay [1] is 46 µM.

In the assay listed under Homo sapiens, `CCCCCCCC(=O)OC[C@@H](CO)OC(=O)CCCCCCC` registered an IC50 of 44 µM. In assay [1], this molecule had an LC50 of 56 µM.

`CCCCCCCC/C=C\CCCCCCCC(=O)OCC(CO)OC(C)=O` (stereo unspecified) displayed an IC50 in the assay filed under Homo sapiens of 70 µM. The LC50 in assay [2] was found to be 75 µM.

In the assay filed under Homo sapiens, `CCCCCCCC(=O)O[C@@H]1CC[C@H](O)C[C@H]1OC(=O)CCCCCCC` returned an IC50 of 43 µM. In assay [1], this molecule had an LC50 of 36 µM.

In assay [2], `CCCCCCCCCCCCCC(=O)O[C@@]12[C@H](OC(C)=O)[C@@H](C)[C@@]3(O)[C@@H](C=C(CO)C[C@]4(C)C(=O)C(C)=C[C@@H]34)[C@@H]1C2(C)C` displayed a median lethal concentration (LC50) above 1 µM.

In the assay listed under Homo sapiens, `CCCCCCCC(=O)O[C@H]1CC[C@H](O)C[C@H]1OC(=O)CCCCCCC` came in with an IC50 of 49 µM. In assay [2], this molecule showed an LC50 of 31 µM.
